# A selection: hits, their analogues and other compounds. The true share with any hit is near 6.4%.
# EBV gp42 block: blocks Epstein-Barr virus glycoprotein 42 binding; Q1HVG2; Fluorescence polarization binding assay, mP read-out; inhibition, % (tested at 21.74 µM); 220,000 compounds, 0.42% hits; AID 1085; in the data active means inhibition above about 50%
# Target sequence (Q1HVG2 whole entry, looked up): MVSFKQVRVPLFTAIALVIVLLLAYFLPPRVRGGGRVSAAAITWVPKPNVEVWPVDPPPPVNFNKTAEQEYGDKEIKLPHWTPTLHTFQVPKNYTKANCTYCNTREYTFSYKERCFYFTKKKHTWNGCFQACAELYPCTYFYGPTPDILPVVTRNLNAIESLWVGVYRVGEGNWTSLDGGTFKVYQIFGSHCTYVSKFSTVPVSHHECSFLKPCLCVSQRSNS
# MPTP block: inhibitors of mitochondrial permeability transition pore; AID 602449; 360,000 compounds, 1.4% hits; isolated mouse mitochondria, Ca2+ swelling absorbance, 30 min; inhibition, % at 10 µM;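 active means inhibition of 50% or more, scaled per plate between neutral and stimulator controls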;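 further: 0% = DMSO wells given calcium and 100% = 1 mM EGTA wells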
# Tb MetRS inh: Trypanosoma brucei MetRS inhibition. purified T. brucei MetRS, ATP depletion, Kinase-Glo luminescence. inhibition, % at 11.9 µM. 360,000 compounds, 0.4% hits. AID 624268;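 active means inhibition above a per-plate cutoff of the control wells' mean inhibition plus 3 SD, cut at about 5.5% in these data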;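 further: 0% = DMSO wells median and 100% = median of wells with control inhibitor compound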
#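 Test system: purified T. brucei MetRS enzyme. Also added: ATP, methionine and E. coli bulk tRNA substrates. Compound: 11.9 µM single point. Schedule: 15 min enzyme-compound preincubation, 2 h reaction, 10 min detection, 25 °C. Signal: luciferase luminescence of residual ATP, Kinase-Glo. Evaluation: percent inhibition versus plate control medians. Controls: DMSO wells, low control.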
# NR3A LBD binder: modulates the human NR3A ligand-binding domain; NR3A LBD differential scanning fluorimetry, Tm shift; 0% = protein alone, 100% = glycine-bound protein; Tm shift relative to glycine control, % at 25 µM; 340,000 compounds, 2.5% hits; AID 1259313;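 active means melting temperature shift of at least 10% of the positive control shift, at one fixed dose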
# CHOP inhibitor: inhibitors of CHOP induction in ER stress response. CHO-K1 CHOP-promoter luciferase, tunicamycin-induced, 15-18 h. inhibition, % at 10 µM. 220,000 compounds, 3.8% hits;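 active means compounds that reduced the stress-induced luciferase reporter signal by more than about 70% of percent inhibition, limit read from the data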;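 further: 0% = tunicamycin plus vehicle and 100% = wells without tunicamycin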
# WT yeast gro inh: growth inhibition of WT yeast, mitochondrial fusion screen | mitochondrial fusion phenotypic screen, WT strain | inhibition, % at 10 µM | 190,000 compounds, 2.1% hits; in the data active means inhibition above about 58%; tested in S. cerevisiae
# Active calls of the source: *; . = no result given; + = active, no number.
SMILES,EBV gp42 block,MPTP block,Tb MetRS inh,NR3A LBD binder,CHOP inhibitor,WT yeast gro inh
COc1ccc(C)cc1S(=O)(=O)N(CC(=O)Nc1cccc([N+](=O)[O-])c1)c1ccccc1,1.2,4.8,0.2,4.1,0.7,-0.2
CCOC(=O)c1c(C)[nH]c(C)c1C(=O)CSc1nc2ccccc2n1CCC#N,1.9,-1.1,-0.1,4.8,0.4,-3.6
Cc1cccc(N2C(=O)CS/C2=N\NC(=O)c2ccc(Br)cc2)c1C,-4.1,-0.7,0.3,-15.4,11.7,12.9
CCCCCSc1nc2c(cnn2-c2ccccc2)c(=O)[nH]1,-10.8,-0.4,-1.7,0.2,71.2*,2.9
COc1ccccc1-c1cc(C(F)(F)F)nc(N2CCCCC2)n1,-14.3,4.6,-0.7,0.6,61.1,74.1*
COc1cc(OC)c(C#N)c(S(=O)(=O)Cc2ccccc2)c1,8.7,0.2,-0.4,11.7*,18.6,-5.5
COc1ccc(C(=O)Nc2ccc(NC(=O)c3cccs3)cc2)cc1Cl,-19.5,0.2,0.1,33.6*,-21.7,2.2
Cn1c(SCC(=O)N2CCc3ccccc3C2)nnc1-c1cccs1,-18.6,-0.8,-0.5,-3.6,18.0,0.2
CCCC(=O)c1ccc(N2CCN(S(=O)(=O)c3ccc(C)cc3)CC2)c(F)c1,-13.3,6.0,-1.4,0.4,37.6,10.5
CCOC(=O)c1cnn(-c2cc(C)nc3c(-c4ccccc4)c(C)nn23)c1N,-13.9,3.9,-0.2,-0.4,81.4*,10.1
Cc1cc(N2CCN(S(=O)(=O)c3ccc(Cl)c(Cl)c3)CC2)c2ccccc2n1,14.3,0.2,-1.2,-21.1,30.1,68.9*
O=C(COc1ccc(NC(=O)c2cccs2)cc1)c1ccc(F)cc1,.,0.0,-0.3,27.0*,.,.
OC(COc1ccc(Br)cc1)Cn1ccnc1 (stereo not drawn),.,0.8,0.2,0.6,.,.
Cc1ccc(NC(=O)CSc2ncccn2)c([N+](=O)[O-])c1,-13.9,-1.8,-0.7,-0.6,-8.7,21.0
COCCN=c1scc(-c2ccccc2)n1/N=C/c1c[nH]c2ccccc12,-7.7,4.2,-0.6,3.6,72.7*,78.8*
Cc1ccccc1NC(=O)COC(=O)c1ccc2nc(C)c(C)nc2c1,.,-2.6,-0.1,-0.2,.,.
CN(C)c1ccc(C(CNC(=O)c2ccc(C#N)cc2)c2c[nH]c3ccccc23)cc1 (stereo not drawn),-1.4,-0.3,-0.3,-7.1,2.1,16.8
CCOc1ccc(NC(=O)CCc2nnc3ccc(N4CCC5(CC4)OCCO5)nn23)cc1,.,-1.7,-0.5,-1.1,.,.
COc1ccc(OC)c2c1C(=O)c1ccccc1C2=O,+,.,.,-2.2,17.2,-3.1
O=C(CSc1nc(-c2ccccc2)cc(C(F)(F)F)n1)NCc1cccs1,0.0,-1.2,.,-2.6,82.3*,-5.1
C/C=C\C(=O)Nc1cccc(C2=NOC3(C2)C[C@H](C(N)=O)N(C(=O)/C=C/CC)C3)c1 (stereo partly drawn),-11.1,-0.8,-0.3,0.3,16.0,.
O=C(CN1CCN(c2ccccc2)CC1)Nc1ccc(Oc2ccccc2)cc1,7.3,1.5,-0.1,-11.2,67.2,59.9*
CCCCCc1c(C)nc(N2CCc3ccccc3C2)[nH]c1=O,0.2,1.3,0.1,0.6,44.5,-2.5
Cc1ccc(NC(=O)C(OC(=O)c2ccc(O)cc2)c2ccccc2)cc1Cl (stereo not drawn),-3.1,0.1,-0.3,-1.3,-5.9,89.2*
COc1ccc(CN(CC(=O)NCCC(C)C)C(=O)CCC(=O)Nc2nccs2)cc1,.,-1.2,-0.9,-0.3,.,.
SMILES,EBV gp42 block,MPTP block,Tb MetRS inh,NR3A LBD binder,CHOP inhibitor,WT yeast gro inh
CC1C/C(=N/Nc2nc3ccccc3[nH]2)CC(C)(C)C1 (stereo not drawn),-10.4,4.0,0.6,-3.6,-32.1,13.3
CN1/C(=C\C=Nc2ccc3ccccc3c2)C(C)(C)c2ccccc21,-61.2,49.2,0.3,.,46.2,76.7*
CC(C)OC(=O)c1cc2c(ccn2C)n1CC(=O)N1CCC(Cc2ccccc2)CC1,-8.7,-1.3,0.2,-1.8,70.2*,7.5
NS(=O)(=O)c1ccc2nc(NC(=O)Nc3ccc(F)cc3)sc2c1,.,0.6,1.6,23.2*,.,.
O=C(Cc1ccccc1)NCCSCc1ccc(Cl)cc1,-9.1,-1.6,0.3,0.4,30.6,4.5
CCOC(=O)c1c(NC(=O)COc2cccc3c2CCN(C)C3=O)sc2c1CCC2,-5.0,43.4,-0.7,1.0,82.4*,-39.0
CCOC(=O)Cn1c2ccc(F)cc2c2nc(C)sc21,8.7,-1.2,-0.2,0.1,13.7,0.9
Cc1cnc(C(=O)OCC(=O)c2c(N)n(CC(C)C)c(=O)n(C)c2=O)cn1,.,-0.9,-0.2,-1.7,.,.
COc1ccc2c(c1)[n+](=O)c(C(C)=O)c(C)n2[O-],-10.5,-0.8,0.2,0.7,25.2,-16.2
CCCCNC(=O)Oc1c(Br)cc2sc(=O)oc2c1Br,-3.8,.,.,.,102.7*,.
Cc1ccc(C(=O)C(c2ccccc2)N2Cc3ccccc3C2=N)cc1 (stereo not drawn),-5.0,40.0,0.4,-20.4,70.0,69.6*
CCCn1c(SCC(=O)NCc2ccc(OC)cc2)n[nH]c1=O,-11.2,-1.4,-0.9,2.5,-11.5,10.7
COc1ccc(-n2nc3c(c2NC(=O)c2ccc(S(=O)(=O)N4CCOCC4)cc2)CS(=O)(=O)C3)cc1,-7.3,-0.6,-0.7,0.6,6.0,8.8
CC(C)OCCCNC(=O)Cn1ccc2cc(S(=O)(=O)N3CCCCC3)ccc21,.,-1.8,-0.5,-2.4,.,.
Oc1cc(OCc2ccccc2)ccc1-c1[nH]ncc1-c1ccccc1,14.0,19.6,-1.0,16.7*,4.8,.
Oc1cccc(C=NCc2ccccc2)c1,-17.2,-0.4,0.1,1.4,17.7,16.4
O=[N+]([O-])c1ccc(N2CCCC2)cc1NC(c1ccccc1)c1ccccc1,0.7,0.9,-1.1,14.0*,15.2,0.0
O=C(CSc1nc2ccccc2c(=O)n1-c1ccccc1)c1c[nH]c2ccccc12,-22.9,28.7,0.1,18.2*,76.1*,-14.7
O=C(Nc1ccc(N2CCOCC2)c(Cl)c1)c1ccccc1Cl,-4.3,0.3,0.1,18.9*,2.0,-0.1
Cc1ccc(NC(=O)CN(C)C(=O)Cn2nnc(-c3ccccc3C)n2)cc1,.,0.7,-0.2,-3.5,.,.
CCOc1ccc(NC(=O)Nc2cc(C(C)C)ccc2C)cc1,-0.2,0.4,-0.7,.,92.8*,.
CCCn1c(CCC(=O)O)ccc1-c1ccc(F)cc1,-21.7,0.9,0.0,0.7,12.4,.
COc1ccc2nc(NC(=O)CNS(=O)(=O)c3cccs3)sc2c1,-20.1,0.8,-0.8,4.3,-6.2,15.7
